Assay results published in ChEMBL document CHEMBL1148937, “Anti-inflammatory phloroglucinols and terpenoids from Garcinia subelliptica” (J Nat Prod, 2004).

Legend:
[1] = system: RAW264.7; experiment: Antiinflammatory activity against mouse RAW264.7 cells assessed as inhibition of LPS-induced nitrite accumulation after 24 hrs; assay type: functional, cell-based; conditions: RAW264.7, 24 h
In short: (§1)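 RAW 264.7 macrophage-like cells stimulated with LPS (1 µg/mL) for 24 h. Nitrite accumulated in the medium was measured by Griess reaction as an index of NO production. IC50 in µM; % inhibition is reported when 50% inhibition was not reached at the top concentration. Means ± SEM, n = 3-5.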

[2] = system: N9; experiment: Antiinflammatory activity against mouse N9 cells assessed as inhibition of LPS/IFN-gamma-induced nitrite accumulation after 24 hrs; conditions: N9, 24 h
[3] = system: Mast cell; experiment: Inhibition of compound 48/80-stimulated beta-glucuronidase release in rat peritoneal mast cell; assay type: functional, cell-based
[4] = system: Mast cell; experiment: Inhibition of compound 48/80-stimulated histamine release in rat mast cell; assay type: functional, cell-based
[5] = system: Neutrophil; experiment: Induction of fMLP/CB-stimulated superoxide anion generation in rat neutrophil; assay type: functional, cell-based
In short: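 Rat neutrophils stimulated with fMLP (0.3 µM) plus cytochalasin B (5 µg/mL). Superoxide anion generation measured across a concentration range of test agent.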

[6] = system: RAW264.7; experiment: Antiinflammatory activity against mouse RAW264.7 cells assessed as inhibition of LPS-induced TNFalpha production at 30 uM; assay type: functional
In short: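 TNF-α production in the culture medium of LPS-stimulated RAW 264.7 cells, with test agent at 30 µM. Expressed as % inhibition.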

[7] = system: N9; experiment: Antiinflammatory activity against mouse N9 cells assessed as inhibition of LPS/IFN-gamma-induced nitrite accumulation at >30 uM after 24 hrs; assay type: functional
In short: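 N9 microglial cells stimulated with LPS (10 ng/mL) plus IFN-γ (10 U/mL) for 24 h. NO production measured as nitrite accumulation in the medium by Griess reaction. IC50 in µM; where 50% inhibition was not reached at the highest concentration, % inhibition is given. Means ± SEM, n = 3-5.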

[8] = system: Mast cell; experiment: Inhibition of compound 48/80-stimulated beta-glucuronidase release in rat mast cell at >30 uM; assay type: functional
[9] = system: Mast cell; experiment: Inhibition of compound 48/80-stimulated histamine release in rat mast cell at >30 uM; assay type: functional
[10] = system: RAW264.7; experiment: Antiinflammatory activity against mouse RAW264.7 cells assessed as inhibition of LPS-induced nitrite accumulation at >30 uM after 24 hrs; assay type: functional; in short: as §1

IC50 [1] [µM] | IC50 [2] [µM] | IC50 [3] [µM] | IC50 [4] [µM] | Structure (SMILES) | Activity [5] | inhibition at 30 µM [6] [%] | inhibition (INH) [7] [%] | inhibition (INH) [8] [%] | inhibition (INH) [9] [%] | inhibition (INH) [10] [%]
2.9 | 6.3 |  |  | CC(=N)NCc1cccc(CN)c1 [1400W] |  |  |  |  |  | 
22.7 | 12.8 | 22.9 | > 30 | CC(C)=CC[C@H]1C[C@]2(C(=O)C(C)C)C(=O)[C@@](CC=C(C)C)(C(=O)C3=C2O[C@@H](C(C)(C)O)C3)C1(C)C [GARCINIELLIPTONE L] | Dose-dependent effect | 32.1 |  |  |  | 
15.3 | > 30 | 13.6 | 19 | CC(C)=CC[C@H]1C[C@]2(C(=O)C(C)C)C(=O)[C@@](CC=C(C)C)(C(=O)C3=C2O[C@H](C(C)(C)O)C3)C1(C)C [GARCINIELLIPTONE M] | Dose-dependent effect | 36.9 |  |  |  | 
> 30 | > 30 | > 30 | > 30 | CC(C)=CC[C@H]1C[C@@H](CC=C(C)C)C(C)(C)[C@@H](C(=O)C(C)C)C1=O [GARCINIELLIPTONE N] |  |  | 34.5 | 30.2 | 13.7 | 5.7
> 30 | > 30 | > 30 | > 30 | COC(=O)[C@]1(CC=C(C)C)C[C@@H](CC=C(C)C)C(C)(C)[C@@H](C(=O)C(C)C)C1=O [GARCINIELLIPTONE O] |  |  | 34.6 | 43.9 | 32.8 | 22.1
 |  | 13.7 | 23.3 | CCN(CC)CCCC(C)Nc1c2ccc(Cl)cc2nc2ccc(OC)cc12 (configuration not stated) [QUINACRINE] |  |  |  |  |  | 
